Activity calls are given as the source filed them. The calls are words filed in the database; no cut-off is given here.
Tests used:
[1] = molecular target: T1, Free fatty acid receptor 1 (Homo sapiens, UniProt O14842); assay: Agonist activity at human FFA1 receptor expressed in CHO cells assessed as increase in intracellular calcium flux at 100 nM by FLIPR assay relative to control; type: functional, cell-based
In short: (§1)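 CHO cells stably expressing human FFA1 (NM_005303), seeded at 15 K cells/well and grown 16 h at 37 °C, 5% CO2. Calcium flux read by FLIPR Tetra. Response = (A−B)/(C−B)×100, with B vehicle and C 10 μM γ-linolenic acid. Mean of three independent experiments.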

[2] = 1-octanol-phosphate buffer partition coefficient, log D of the compound at 100 uM at pH 7.4 after 24 hrs by shake-flask method; type: physicochemical
In short: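 Test compound at 100 μM final (from 10 mM DMSO stock) in 0.01 M phosphate buffer pH 7.4 and 1-octanol, shaken 700 rpm for 24 h, phases left 1 h to separate. Each phase analysed by HPLC in duplicate at 254 nm. LogD is the octanol/buffer peak-area ratio, corrected with two calibration points per compound per solvent. Three independent experiments.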

[3] = molecular target: T1, Free fatty acid receptor 1; assay: Agonist activity at human FFA1 receptor expressed in CHO cells assessed as increase in intracellular calcium flux by FLIPR assay; type: functional, cell-based; in short: as §1
Mus musculus [4] = assay: Toxicity in overnight fasted ICR mouse assessed as hypoglycemia at 15 mg/kg, po measured at 30 to 180 mins; type: organism-based; conditions: in vivo
In short: (§2)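 Male ICR mice, 10 weeks old, fasted overnight, in 3 groups (n = 6). Single oral dose in 0.5% CMC. Tail-vein blood glucose measured by strips at 0, 30, 60, 90, 120 and 180 min. Mean ± SEM, Student's t test.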

Mus musculus [5] = assay: Antidiabetic activity in overnight fasted STZ-induced type 2 diabetic C57BL/6 mouse model assessed as decrease in blood glucose level at 20 mg/kg, po administered glucose 30 mins post compound treatment measured at 15 to 120 mins by OGTT; type: functional, organism-based
In short: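 Male C57BL/6 mice on 45% fat diet for 4 weeks, then STZ 80 mg/kg ip, then high-fat diet 4 more weeks. Mice with fasting glucose ≥11.1 mmol/L were used, fasted 12 h (n = 6). Oral dose in 0.5% CMC, with 20% glucose (2 g/kg) orally 30 min later. Strip glucose read at −30, 0, 15, 30, 45, 60 and 120 min.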

Mus musculus [6] = assay: Toxicity in overnight fasted ICR mouse assessed as hypoglycemia at 40 mg/kg, po measured at 30 to 180 mins; type: organism-based; conditions: in vivo; in short: as §2
Mus musculus [7] = assay: Antidiabetic activity in po dosed overnight fasted ICR mouse assessed as decrease in blood glucose level administered glucose 30 mins post compound treatment measured at 15 to 120 mins by OGTT; type: functional, organism-based
In short: (§3)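 Male ICR mice, 10 weeks old, fasted 12 h and randomized (n = 6). Compound given orally at 10, 20 or 40 mg/kg in 0.5% CMC, with 30% glucose (3 g/kg) orally 30 min later. Tail blood glucose measured by test strips at −30, 0, 15, 30, 45, 60 and 120 min. Student's t test vs vehicle.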

Mus musculus [8] = assay: Antidiabetic activity in overnight fasted ICR mouse assessed as decrease in blood glucose level at 20 mg/kg, po administered glucose 30 mins post compound treatment measured at 15 to 120 mins by OGTT; type: functional, organism-based; in short: as §3

T1 sequence (O14842 whole entry): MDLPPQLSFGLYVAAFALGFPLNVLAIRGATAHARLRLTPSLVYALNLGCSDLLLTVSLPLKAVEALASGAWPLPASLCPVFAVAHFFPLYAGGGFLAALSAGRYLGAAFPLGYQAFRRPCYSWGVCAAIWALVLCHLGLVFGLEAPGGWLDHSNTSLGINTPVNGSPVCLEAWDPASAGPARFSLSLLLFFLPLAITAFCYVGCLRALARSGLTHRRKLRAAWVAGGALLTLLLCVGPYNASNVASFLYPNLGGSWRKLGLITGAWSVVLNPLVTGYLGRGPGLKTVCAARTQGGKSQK

Activity [1] | logD at 24 h, 100 µM [2] | EC50 [3] | SMILES | other results
18.4% |  |  | Cc1cc(OCC(=O)N2CCOCC2)cc(C)c1-c1cccc(COc2ccc(OCC(=O)O)c(F)c2)c1 | 
35.2% |  |  | Cc1cc(OCC(C)C)cc(C)c1-c1cccc(COc2ccc(OCC(=O)O)c(F)c2)c1 | 
47.9% | 3.64 | 0.106 µM | CCCOc1cc(C)c(-c2cccc(COc3ccc(OCC(=O)O)c(F)c3)c2)c(C)c1 | 
2.57% |  |  | Cc1cc(OCc2cccc(-c3c(C)cc(OCCCS(C)(=O)=O)cc3C)c2)ccc1N(CC(=O)O)C(=O)c1ccccc1 | 
18.4% |  |  | CC(=O)N(CC(=O)O)c1ccc(OCc2cccc(-c3c(C)cc(OCCCS(C)(=O)=O)cc3C)c2)cc1C | 
28.9% |  |  | Cc1cc(OCCCS(C)(=O)=O)cc(C)c1-c1cccc(COc2ccc(N(CC(=O)O)C(=O)c3ccoc3)cc2)c1 | 
23.5% |  |  | Cc1cc(OCCCS(C)(=O)=O)cc(C)c1-c1cccc(COc2ccc(N(CC(=O)O)C(=O)c3ccccc3)cc2)c1 | 
48.7% | 3.15 | 0.104 µM | COCCOc1cc(C)c(-c2cccc(COc3ccc(OCC(=O)O)c(F)c3)c2)c(C)c1 | 
53.1% | 3.48 | 0.0659 µM | CCOc1cc(C)c(-c2cccc(COc3ccc(OCC(=O)O)c(F)c3)c2)c(C)c1 | 
36.9% |  |  | Cc1cc(OC(C)C)cc(C)c1-c1cccc(COc2ccc(OCC(=O)O)c(F)c2)c1 | 
 |  |  | COc1ccc(Cl)cc1C(=O)NCCc1ccc(S(=O)(=O)NC(=O)NC2CCCCC2)cc1 [GLYBURIDE] | Activity (Mus musculus [4]): Toxic
38% |  |  | COCCCOc1cc(C)c(-c2cccc(COc3ccc(OCC(=O)O)c(F)c3)c2)c(C)c1 | 
44.3% | 2.37 | 0.11 µM | Cc1cc(O)cc(C)c1-c1cccc(COc2ccc(OCC(=O)O)c(F)c2)c1 | 
61.3% | 1.63 | 0.0436 µM | Cc1cc(OCCCS(C)(=O)=O)ccc1-c1cccc(COc2ccc(OCC(=O)O)c(F)c2)c1 | Activity (Mus musculus [5]): Active; Activity (Mus musculus [6]): Non-toxic; Activity (Mus musculus [7]): Dose-dependent effect
13.5% |  |  | Cc1cc(OCC(=O)N(C)C)cc(C)c1-c1cccc(COc2ccc(OCC(=O)O)c(F)c2)c1 | 
36.3% |  |  | CC(=O)N(CC(=O)O)c1ccc(OCc2cccc(-c3c(C)cc(OCCCS(C)(=O)=O)cc3C)c2)cc1 | 
 | 2.43 |  | Cc1cc(OCCCS(C)(=O)=O)cc(C)c1-c1cccc(COc2ccc3c(c2)OC[C@H]3CC(=O)O)c1 | Activity (Mus musculus [5]): Active; Activity (Mus musculus [8]): Active
23.6% |  |  | Cc1cc(OCCOCc2ccccc2)cc(C)c1-c1cccc(COc2ccc(OCC(=O)O)c(F)c2)c1 | 
26.4% |  |  | Cc1cc(OCc2ccccc2)cc(C)c1-c1cccc(COc2ccc(OCC(=O)O)c(F)c2)c1 | 
44.4% | 2.73 | 0.11 µM | Cc1cc(OCCCO)cc(C)c1-c1cccc(COc2ccc(OCC(=O)O)c(F)c2)c1 | 
 | 1.81 |  | Cc1cc(OCCCS(C)(=O)=O)cc(C)c1-c1cccc(COc2ccc(OCC(=O)O)c(F)c2)c1 | 
58.4% | 3.2 | 0.0497 µM | COc1cc(C)c(-c2cccc(COc3ccc(OCC(=O)O)c(F)c3)c2)c(C)c1 | 
41.6% |  |  | CCCCOc1cc(C)c(-c2cccc(COc3ccc(OCC(=O)O)c(F)c3)c2)c(C)c1 | 

— ChEMBL document CHEMBL3627655, “Design, synthesis and biological activity of phenoxyacetic acid derivatives as novel free fatty acid receptor 1 agonists” (Bioorg Med Chem, 2015)
